One data set has as its target Stromelysin-1 (Homo sapiens, UniProt P08254). Nature of the data set: Inhibitory activity against human matrix metalloprotease-3 (MMP-3) ([…]).
For another data set, the target named is T1, Interstitial collagenase (Homo sapiens, UniProt P03956).
T1 sequence (P03956 whole entry): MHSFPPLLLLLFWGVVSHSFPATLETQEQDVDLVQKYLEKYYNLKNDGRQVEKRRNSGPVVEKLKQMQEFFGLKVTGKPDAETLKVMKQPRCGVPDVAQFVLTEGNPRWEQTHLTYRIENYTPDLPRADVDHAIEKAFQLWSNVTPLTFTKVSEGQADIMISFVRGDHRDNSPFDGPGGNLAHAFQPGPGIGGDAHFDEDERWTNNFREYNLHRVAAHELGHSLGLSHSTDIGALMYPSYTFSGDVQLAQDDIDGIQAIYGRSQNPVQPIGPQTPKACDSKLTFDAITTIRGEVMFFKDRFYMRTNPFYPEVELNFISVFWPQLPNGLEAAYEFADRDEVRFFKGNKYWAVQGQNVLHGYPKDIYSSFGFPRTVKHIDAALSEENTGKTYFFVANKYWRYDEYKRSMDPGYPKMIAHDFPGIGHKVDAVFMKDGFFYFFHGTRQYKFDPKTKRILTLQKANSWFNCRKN
Nature of the data set: Inhibitory activity against human matrix metalloprotease-1 in quenched fluorescence assay at […]. Put shortly: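 Quenched fluorescence assay using truncated human recombinant enzymes expressed in E. coli, at final concentrations of 8 nM for MMP-1 and 16 nM for MMP-3. Substrate was Mca-Pro-Leu-Gly-Leu-Dpa-Ala-Arg-NH₂ at 4 μM, at 25 °C, in 50 mM Tris pH 7.5, 0.2 M NaCl, 5 mM CaCl₂, 0.02% Brij-35. Fluorescence (ex 328/em 393 nm) was read kinetically for 30 min. Eight inhibitor concentrations were tested and IC50 was fitted from Vi/V0.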

In data set [1] the target is 72 kDa type IV collagenase (Homo sapiens, UniProt P08253). Nature of the data set: Inhibitory activity against matrix metalloprotease-2 (MMP-2) in quenched fluorescence assay at […]. Put shortly: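 Full-length human recombinant proMMP-2 from CHO cells was activated with 1 mM APMA for 45 min and used at 1 nM final. Cleavage of 4 μM Mca-Pro-Leu-Gly-Leu-Dpa-Ala-Arg-NH₂ was followed at 25 °C in Tris pH 7.5/NaCl/CaCl₂/Brij-35 buffer, with fluorescence read kinetically for 30 min. IC50 came from 8 inhibitor concentrations.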

A further data set concerns the target Collagenase 3 (Homo sapiens, UniProt P45452). Put plainly: Inhibitory activity against human matrix metalloprotease-13 in quenched fluorescence assay at pH 7.4.
Data set [2] is described as follows: Solubility was determined at a pH of […]. Format: physicochemical. As to conditions: pH 7.

This passage reports IC50 and solubility results from ChEMBL document CHEMBL1134384, “Development of new carboxylic acid-based MMP inhibitors derived from functionalized propargylglycines” (J Med Chem, 2001).

pIC50: −log10 of the molar value. In brackets after ≈: the same amount, converted by molar mass.

Stromelysin-1, sequence (P08254 whole entry): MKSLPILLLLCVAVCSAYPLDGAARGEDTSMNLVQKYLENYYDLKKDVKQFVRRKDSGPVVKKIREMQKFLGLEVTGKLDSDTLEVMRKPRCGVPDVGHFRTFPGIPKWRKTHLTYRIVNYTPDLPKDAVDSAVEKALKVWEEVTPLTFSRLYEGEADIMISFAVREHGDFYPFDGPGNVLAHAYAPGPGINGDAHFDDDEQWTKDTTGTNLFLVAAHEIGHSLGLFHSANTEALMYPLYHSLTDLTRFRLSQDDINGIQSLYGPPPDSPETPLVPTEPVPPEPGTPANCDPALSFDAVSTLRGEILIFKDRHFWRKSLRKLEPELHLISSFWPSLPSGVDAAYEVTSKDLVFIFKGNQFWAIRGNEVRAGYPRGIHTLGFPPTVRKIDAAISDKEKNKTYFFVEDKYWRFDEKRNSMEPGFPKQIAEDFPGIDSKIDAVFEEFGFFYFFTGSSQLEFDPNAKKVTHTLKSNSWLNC
72 kDa type IV collagenase, sequence (P08253 whole entry): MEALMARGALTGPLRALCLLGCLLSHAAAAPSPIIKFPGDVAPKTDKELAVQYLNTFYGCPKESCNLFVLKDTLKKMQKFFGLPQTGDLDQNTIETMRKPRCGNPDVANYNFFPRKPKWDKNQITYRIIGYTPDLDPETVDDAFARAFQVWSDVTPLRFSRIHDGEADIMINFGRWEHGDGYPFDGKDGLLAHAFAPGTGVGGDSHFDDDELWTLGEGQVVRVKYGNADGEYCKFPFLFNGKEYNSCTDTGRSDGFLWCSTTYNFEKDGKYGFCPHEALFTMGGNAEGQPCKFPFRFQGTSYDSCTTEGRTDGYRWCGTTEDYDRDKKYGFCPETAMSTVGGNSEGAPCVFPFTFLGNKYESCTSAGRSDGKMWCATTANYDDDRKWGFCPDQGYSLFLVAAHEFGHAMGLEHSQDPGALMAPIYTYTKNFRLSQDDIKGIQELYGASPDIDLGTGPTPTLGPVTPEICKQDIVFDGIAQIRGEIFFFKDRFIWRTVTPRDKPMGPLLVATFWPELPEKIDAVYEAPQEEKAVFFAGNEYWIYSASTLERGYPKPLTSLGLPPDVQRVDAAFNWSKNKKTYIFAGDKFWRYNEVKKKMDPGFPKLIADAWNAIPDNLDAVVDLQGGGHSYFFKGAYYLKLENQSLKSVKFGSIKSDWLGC

For `Cc1ccc(C#Cc2ccc(S(=O)(=O)NC(CC#Cc3ccccc3)C(=O)O)cc2)cc1` (stereo not drawn), the pIC50 (as a rule, −log10 of the IC50, conventionally taken in molar units) was 4.66 on Stromelysin-1, less than 5.00 at Interstitial collagenase, 7.72 in data set [1] and 7.05 on Collagenase 3.

With `COCC#CCC(NS(=O)(=O)c1ccc(NC(=O)N2CCOCC2)cc1)C(=O)O` (stereo not drawn), the pIC50 was less than 5.00 against Stromelysin-1, less than 5.00 against Interstitial collagenase, 5.56 in data set [1] and less than 5.00 at Collagenase 3.

As to `COCCOCOCC#CCC(NS(=O)(=O)c1ccc(-c2ccc(OC)cc2)cc1)C(=O)O` (stereo not drawn), the pIC50 was 5.63 against Stromelysin-1, 5.19 at Interstitial collagenase, 7.48 in data set [1] and 7.06 on Collagenase 3.

In the case of `CSc1ccc(-c2ccc(S(=O)(=O)NC(CC#CCN3CCOCC3)C(=O)O)cc2)cc1` (stereo not drawn), the figures for the pIC50 (on Stromelysin-1; at Interstitial collagenase; in data set [1]) were 5.30, 4.94 and 7.62, respectively.

Take `O=C(O)C(CC#Cc1ccccc1)NS(=O)(=O)c1ccc(-c2ccc(F)cc2)cc1` (stereo not drawn): the pIC50 against Stromelysin-1 is 5.05; at Interstitial collagenase, 5.25; in data set [1], 6.76; against Collagenase 3 it was 6.64.

On to `COc1ccc(-c2ccc(S(=O)(=O)NC(CC#CCN3CCN(C(=O)OC(C)(C)C)CC3)C(=O)O)cc2)cc1` (stereo not drawn), for which the pIC50 at Stromelysin-1 is less than 5.00; against Interstitial collagenase it was less than 5.00; in data set [1] it was 6.18.

Consider `COc1ccc(-c2ccc(S(=O)(=O)NC(CC#CCN3CCCC3)C(=O)O)cc2)cc1` (stereo not drawn), for which the pIC50 at Stromelysin-1 is less than 5.00; at Interstitial collagenase it was less than 5.00; in data set [1], 7.00.

Take `CSc1ccc(-c2ccc(S(=O)(=O)NC(CC#Cc3ccccc3)C(=O)O)cc2)cc1` (stereo not drawn): the pIC50 is 5.47 against Stromelysin-1, 6.20 at Interstitial collagenase, 8.22 in data set [1] and 7.80 on Collagenase 3.

On to `COc1ccc(-c2ccc(S(=O)(=O)NC(CC#Cc3ccccc3)C(=O)O)s2)cc1` (stereo not drawn), for which the concentration in solution in data set [2] (solubility) came to 30 µg/mL (≈ 67.9 µM). The figures for the pIC50 (on Stromelysin-1; against Interstitial collagenase; in data set [1]) were 5.88, 5.49 and 7.70, respectively.

Consider `O=C(Nc1ccc(S(=O)(=O)NC(CC#Cc2ccccc2)C(=O)O)cc1)c1ccc(Cl)cc1` (stereo not drawn), for which the pIC50 against Stromelysin-1 is 5.45; against Interstitial collagenase, less than 5.00; in data set [1] it was 8.22; at Collagenase 3 it was 6.90.

In the case of `CO[C@H](C#Cc1ccccc1)C(NS(=O)(=O)c1ccc(-c2ccc(SC)cc2)cc1)C(=O)O` (stereo partly drawn), in data set [2], the concentration in solution (solubility) came to 120 µg/mL (≈ 249 µM). The pIC50 is 5.29 against Stromelysin-1, 5.47 against Interstitial collagenase, 8.10 in data set [1] and 7.48 on Collagenase 3.

With `O=C(O)C(CC#Cc1ccccc1)NS(=O)(=O)c1ccc(-c2ccc(Oc3ccccc3)cc2)cc1` (stereo not drawn), the pIC50 against Stromelysin-1 was 5.34; against Interstitial collagenase, less than 5.00; in data set [1], 5.83; at Collagenase 3, 5.67.

Regarding `COCC#CCC(NS(=O)(=O)c1ccc(NC(=O)c2ccc(Br)cc2)cc1)C(=O)O` (stereo not drawn), the pIC50 at Stromelysin-1 was 5.06; against Interstitial collagenase it was less than 5.00; in data set [1] it was 8.22; against Collagenase 3 it was 6.57.

Take `COc1ccc(-c2ccc(S(=O)(=O)NC(CC#Cc3ccc(N4CCOCC4)cc3)C(=O)O)cc2)cc1` (stereo not drawn): the pIC50 is 4.84 on Stromelysin-1, less than 5.00 on Interstitial collagenase and 6.80 in data set [1].

For the molecule `COc1ccc(-c2ccc(S(=O)(=O)NC(CC#CCN3CCOCC3)C(=O)O)cc2)cc1` (stereo not drawn), the pIC50 was 4.97 against Stromelysin-1, 4.86 against Interstitial collagenase and 6.98 in data set [1].

Regarding `O=C(O)C(CC#Cc1ccccc1)NS(=O)(=O)c1ccc(Oc2ccccc2)cc1` (stereo not drawn), the pIC50 on Stromelysin-1 was 5.34; on Interstitial collagenase, less than 5.00; in data set [1], 5.83; on Collagenase 3, 5.67.

As to `COCC#CCC(NS(=O)(=O)c1ccc(NC(=O)c2ccc(OC)cc2)cc1)C(=O)O` (stereo not drawn), the concentration in solution in data set [2] (solubility) came to 3200 µg/mL (≈ 7170 µM). In addition, the pIC50 against Stromelysin-1 is 5.05; at Interstitial collagenase it was less than 5.00; in data set [1], 8.10.

On to `COc1ccc(-c2ccc(S(=O)(=O)NC(CC#CCN3CCN(c4ccccc4)CC3)C(=O)O)cc2)cc1` (stereo not drawn), for which the pIC50 is less than 5.00 against Stromelysin-1, less than 5.00 against Interstitial collagenase and 6.26 in data set [1].

Turning to `O=C(O)C(CC#Cc1ccccc1)NS(=O)(=O)c1ccc(-c2ccc3c(c2)OCO3)cc1` (stereo not drawn), the concentration in solution in data set [2] (solubility) was 80 µg/mL (≈ 178 µM). Also, the pIC50 against Stromelysin-1 is 5.26; on Interstitial collagenase, 4.99; in data set [1], 7.54; against Collagenase 3 it was 6.98.

Take `COc1ccc(S(=O)(=O)c2csc(S(=O)(=O)NC(CC#Cc3ccccc3)C(=O)O)c2)cc1` (stereo not drawn): the pIC50 (on Stromelysin-1; against Interstitial collagenase; in data set [1]; against Collagenase 3) was less than 5.00 in each case.

With `O=C(Nc1ccc(S(=O)(=O)NC(CC#CCOc2ccccc2)C(=O)O)cc1)c1ccc(Br)cc1` (stereo not drawn), the solubility (commonly the dissolved amount per volume that the medium holds) in data set [2] came to 50 µg/mL (≈ 89.7 µM). The pIC50 on Stromelysin-1 was 5.55; at Interstitial collagenase, less than 5.00; in data set [1] it was 8.05.

In the case of `COc1ccc(-c2ccc(S(=O)(=O)NC(C(=O)O)[C@@H](C#Cc3ccccc3)OC)cc2)cc1` (stereo partly drawn), the pIC50 against Stromelysin-1 is 5.43; at Interstitial collagenase, 5.38; in data set [1] it was 7.51; at Collagenase 3, 7.09.

On to `O=C(O)C(CC#CCOc1ccccc1)NS(=O)(=O)c1ccc(-c2ccc(Br)cc2)cc1` (stereo not drawn), for which the negative-log IC50 (pIC50) against Stromelysin-1 is 5.74; on Interstitial collagenase it was less than 5.00; in data set [1] it was 7.64; against Collagenase 3 it was 6.60.

With `COc1ccc(-c2ccc(S(=O)(=O)NC(CC#CCc3ccccc3)C(=O)O)cc2)cc1` (stereo not drawn), the pIC50 against Stromelysin-1 was 6.11; at Interstitial collagenase, 5.48; in data set [1], 7.48; at Collagenase 3, 7.66.

Consider `O=C(O)C(CC#CCN1CCOCC1)NS(=O)(=O)c1ccc(-c2ccccc2)cc1` (stereo not drawn), for which the values for the pIC50 (against Stromelysin-1; against Interstitial collagenase; in data set [1]) were less than 5.00, less than 5.00 and 6.53, respectively.

Turning to `O=C(O)C(CC#Cc1ccccc1)NS(=O)(=O)c1ccc(-c2ccc(-c3ccccc3)cc2)cc1` (stereo not drawn), the pIC50 was less than 5.00 at Stromelysin-1, less than 5.00 against Interstitial collagenase, 7.54 in data set [1] and 7.23 against Collagenase 3.

Take `COCC#CCC(NS(=O)(=O)c1ccc(NC(=O)N2CCCC2)cc1)C(=O)O` (stereo not drawn): the pIC50 against Stromelysin-1 was less than 5.00; at Interstitial collagenase, less than 5.00; in data set [1] it was 6.25; against Collagenase 3 it was 4.77.

In the case of `O=C(O)C(CC#Cc1ccccc1)NS(=O)(=O)c1ccc(/N=N/c2ccccc2)cc1` (stereo not drawn), the pIC50 is 4.79 on Stromelysin-1 and 7.06 in data set [1].

`COCC#CCC(NS(=O)(=O)c1ccc(-c2ccc(OC)cc2)cc1)C(=O)O` (stereo not drawn) displayed a solubility in data set [2] of 5800 µg/mL (≈ 14400 µM). The pIC50 against Interstitial collagenase was 5.21; in data set [1], 7.70; at Collagenase 3, 7.12.

With `COc1ccc(S(=O)(=O)c2ccc(S(=O)(=O)NC(CC#Cc3ccccc3)C(=O)O)s2)cc1` (stereo not drawn), the pIC50 (against Stromelysin-1; on Interstitial collagenase; in data set [1]; against Collagenase 3) was less than 5.00 in each case.

Consider `COCCOc1ccc(-c2ccc(S(=O)(=O)NC(CC#Cc3ccccc3)C(=O)O)cc2)cc1` (stereo not drawn), for which the pIC50 at Stromelysin-1 was 5.61; against Interstitial collagenase, less than 5.00; in data set [1] it was 7.59; at Collagenase 3, 7.30.

With `COc1ccc(-c2ccc(S(=O)(=O)NC(CC#CCN3CCN(S(C)(=O)=O)CC3)C(=O)O)cc2)cc1` (stereo not drawn), the pIC50 on Stromelysin-1 is less than 5.00; on Interstitial collagenase, less than 5.00; in data set [1], 5.94.

Turning to `COc1ccc(C(=O)Nc2ccc(S(=O)(=O)NC(CC#CCOc3ccccc3)C(=O)O)cc2)cc1` (stereo not drawn), the solubility in data set [2] was 410 µg/mL (≈ 806 µM). Further, the pIC50 at Stromelysin-1 was 5.41; against Interstitial collagenase, less than 5.00; in data set [1] it was 8.05; at Collagenase 3, 6.65.

For the molecule `O=C(O)C(CC#CCN1CCCC1)NS(=O)(=O)c1ccc(-c2ccccc2)cc1` (stereo not drawn), the pIC50 against Stromelysin-1 was less than 5.00; at Interstitial collagenase it was less than 5.00; in data set [1], 6.42; against Collagenase 3, 5.52.

For `COc1ccc(-c2ccc(S(=O)(=O)NC(C(=O)O)[C@@H](C#Cc3ccccc3)OCc3ccccc3)cc2)cc1` (stereo partly drawn), the pIC50 on Stromelysin-1 was 5.37; on Interstitial collagenase it was less than 5.00; in data set [1] it was 8.10; on Collagenase 3, 7.85.

As for `CCCCOc1ccc(S(=O)(=O)NC(CC#Cc2ccccc2)C(=O)O)cc1` (stereo not drawn), the pIC50 against Stromelysin-1 is 4.81; on Collagenase 3, 5.69.

For the molecule `CCOc1cccc(-c2ccc(S(=O)(=O)NC(CC#Cc3ccccc3)C(=O)O)cc2)c1` (stereo not drawn), the pIC50 is less than 5.00 at Interstitial collagenase, 5.62 in data set [1] and less than 5.80 on Collagenase 3.
